Measured values reported in PubChem BioAssay AID602317 (Southern Research Specialized Biocontainment Screening …, 2012).
Results filed as inconclusive are left out. Calls of active or inactive are those of the source.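 The calls were made as follows: active = viability under 80% at one or more tested concentrations, read as toxic; inconclusive = replicate runs disagree on whether the viability cutoff is met; inactive = viability stays at 80% or higher at every dose.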

test system: not listed separately; test: Vero E6 cell cytotoxicity, dose response, cytotoxicity control for PfM17LAP inhibitor project, set 3 (AID 602317); settings: Vero E6 viability, CellTiter-Glo luminescence, 72 h; at 50 µM (top of the series)
In short: (§1)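 System: Vero E6 cells / Benchmarks: DMSO vehicle wells / Evaluation: % viability vs DMSO wells, CC50 from bounded 4-parameter fit / Measured by: CellTiter-Glo luminescence / Incubation: 72 h compound exposure at 37 °C, 5% CO2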

Question: With `CN1CCN(CCc2ccc(O)c(O)c2)CC1` as the molecule, how does the viability read?
Answer: 102% (inactive)

Question: For `CCCCOc1cccc(CC(=O)OC)c1`, which viability is on record?
Answer: 99.7% (inactive)

Question: For `CCCCOc1ccc(C(C)(C)C(=O)O)cc1`, which viability is on record?
Answer: 98.2% (inactive)

Question: For `CCCOc1ccc(CC(=O)O)cc1`, which viability is on record?
Answer: 81.1% (inactive)

Question: Which viability does the source give for `CN1CCN(c2nc(-c3ccc(O)c(O)c3)cs2)CC1` here?
Answer: 97.9% (inactive)

Question: With `COC(=O)Cc1ccc(OCCN(C)C)cc1` as the molecule, how does the viability read?
Answer: 98.9% (inactive)

Question: With `CN(C)CCOc1ccc(CC(=O)O)cc1` as the molecule, how does the viability read?
Answer: 98.8% (inactive)

Question: With `CCCCOc1ccc(C(C)C(=O)O)cc1` (stereo unspecified) as the molecule, how does the viability read?
Answer: 90.8% (inactive)

Question: For `CCC(C)Oc1ccc(CC(=O)OC)cc1` (stereo unspecified), which viability is on record?
Answer: 93% (inactive)

Question: With `Cc1ccc(CC(=O)NO)cc1` as the molecule, how does the viability read?
Answer: 104% (inactive)

Question: With `CC[C@H](C)[C@H](NS(=O)(=O)c1ccc(Br)s1)C(=O)NCc1ccc2c(c1)OCO2` as the molecule, how does the viability read?
Answer: 107% (inactive)

Question: Which viability does the source give for `CCOc1ccc(CC(=O)NO)cc1` here?
Answer: 96.8% (inactive)

Question: With `CN1CCN(CCCc2ccc(O)c(O)c2)CC1` as the molecule, how does the viability read?
Answer: 96% (inactive)

Question: For `Oc1ccc(CCNc2ccnc3ccccc23)cc1O`, which viability is on record?
Answer: 95.5% (inactive)

Question: For `COC(=O)Cc1ccc(OCC(C)C)cc1`, which viability is on record?
Answer: 109% (inactive)

Question: Which viability does the source give for `CCCCOc1ccc(C(C)C(=O)OC)cc1` (stereo unspecified) here?
Answer: 97.4% (inactive)

Question: For `CCCCOc1ccc(CNc2c(N(C)O)c(=O)c2=O)cc1`, which viability is on record?
Answer: 91% (inactive)

Question: Which viability does the source give for `CCCOc1ccc(CC(=O)OC)cc1` here?
Answer: 100% (inactive)

Question: For `COc1ccc(CCN(C)c2ccnc3ccccc23)cc1OC`, which viability is on record?
Answer: 84.9% (inactive)

Question: For `COc1ccc(CC(=O)NO)cc1`, which viability is on record?
Answer: 102% (inactive)

Question: Which viability does the source give for `CCCCOc1ccc(CC(=O)O)cc1` here?
Answer: 95.5% (inactive)

Question: With `CCCCOc1ccc(CNc2c(N(O)Cc3ccccc3)c(=O)c2=O)cc1` as the molecule, how does the viability read?
Answer: 95.5% (inactive)

Question: With `CC(C)(C(=O)NO)c1ccccc1` as the molecule, how does the viability read?
Answer: 104% (inactive)

Question: Which viability does the source give for `CCCOc1ccc(CC(=O)NO)cc1` here?
Answer: 91.5% (inactive)

Question: With `O=C(NCc1ccc2c(c1)OCO2)C1CCN(S(=O)(=O)c2ccc(Br)s2)CC1` as the molecule, how does the viability read?
Answer: 95.4% (inactive)

Question: Which viability does the source give for `CCCCOc1ccc(C(C)(C)C(=O)NO)cc1` here?
Answer: 81.2% (inactive)

Question: Which viability does the source give for `O=C(NO)c1cccc2ccccc12` here?
Answer: 84.7% (inactive)

Question: For `Oc1ccc(-c2csc(Nc3ncccn3)n2)cc1O`, which viability is on record?
Answer: 87.7% (inactive)

Question: For `COc1ccc(CCCN2CCN(C)CC2)cc1OC`, which viability is on record?
Answer: 99.5% (inactive)

test system: Vero E6 viability, CellTiter-Glo luminescence, 72 h; test: as above; settings: not given
In short: as §1

Question: Which CC50 does the source give for `CCCCOc1ccc(C(C)C(=O)NO)cc1` (stereo unspecified) here?
Answer: 40.8 µM

Question: For `O=C(NCc1ccc(Cl)cc1)C1CCN(S(=O)(=O)c2ccc(Br)s2)CC1`, which CC50 is on record?
Answer: 21.8 µM

Question: Which CC50 does the source give for `Oc1ccc(CCNc2c3ccccc3nc3ccccc23)cc1O` here?
Answer: 45.4 µM

Question: For `CC[C@H](C)[C@H](NC(=O)c1ccc(C(C)(C)C)cc1)C(=O)NCc1ccc2c(c1)OCO2`, which CC50 is on record?
Answer: 38.2 µM

Question: Which CC50 does the source give for `Oc1ccc(CCNC(c2ccccc2)c2ccccc2)cc1O` here?
Answer: 38.7 µM

Question: With `O=C(Cc1ccc(OCc2ccccc2)cc1)NO` as the molecule, how does the CC50 read?
Answer: 48.5 µM

Question: Which CC50 does the source give for `CC[C@H](C)[C@H](NS(=O)(=O)c1ccc(Br)s1)C(=O)NCc1ccc(Cl)cc1` here?
Answer: 46.4 µM

Question: With `CCCCOc1ccc(CC(=O)N(C)O)cc1` as the molecule, how does the CC50 read?
Answer: 44.6 µM

Question: With `CCc1ccc(NC(=O)Cc2nc(-c3ccc(O)c(O)c3)cs2)cc1` as the molecule, how does the CC50 read?
Answer: 42.2 µM

Question: Which CC50 does the source give for `CCCCCCCCCC(=O)NO` here?
Answer: 31 µM

Question: For `COc1ccc(CCNC(c2ccccc2)c2ccccc2)cc1OC`, which CC50 is on record?
Answer: 45.8 µM

Question: With `COc1ccc(CCN(C)c2c3ccccc3nc3ccccc23)cc1OC` as the molecule, how does the CC50 read?
Answer: 40.8 µM

Question: For `CCCCOc1ccc(CCC(=O)NO)cc1`, which CC50 is on record?
Answer: 34.1 µM

Question: Which CC50 does the source give for `CN(O)C(=O)Cc1ccc(OCc2ccccc2)cc1` here?
Answer: 32.5 µM

Question: For `CCCCOc1ccc(CN(O)C(=O)c2ccccc2)cc1`, which CC50 is on record?
Answer: 20.9 µM

Question: With `O=C(Cc1ccc(Oc2ccccc2)cc1)NO` as the molecule, how does the CC50 read?
Answer: 45 µM

Question: Which CC50 does the source give for `COc1ccc(CCNc2c3ccccc3nc3ccccc23)cc1OC` here?
Answer: 17.9 µM
